How the values were obtained:
Format in all cases: functional
TK-10 = assay: Antiproliferative activity against human TK-10 cells assessed as growth inhibition incubated for 72 hrs by MTT assay
RXF 393 = assay: Antiproliferative activity against human RXF 393 cells assessed as growth inhibition incubated for 72 hrs by MTT assay
[1] = Antiproliferative activity against human MINO cells assessed as reduction in cell proliferation at 1 uM measured after 72 hrs by MTT assay relative to control; parameters: scale not given: the % may be the effect or the level left
How it was run: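 Single-dose screen at 1 μM for 72 h at 37 °C, 5% CO2 (DMSO ≤0.1%). Cells in RPMI-1640 with 20% FBS, seeded at 5,000–10,000 cells/well. MTT added for 4 h, SDS lysis, A570 read with medium-only blanks. Percent proliferation relative to untreated cells, run in triplicate.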

UACC-257 = assay: Antiproliferative activity against human UACC-257 cells assessed as growth inhibition incubated for 72 hrs by assay
VL51 = assay: Induction of cell cycle arrest in human VL51 cells assessed as increase in mitotic cells at 1 uM incubated for 24 hrs by PI staining based flow cytometry analysis (reference value: 1.5%)
SN12C = assay: Antiproliferative activity against human SN12C cells assessed as growth inhibition incubated for 72 hrs by MTT assay
SK-MEL-28 = assay: Antiproliferative activity against human SK-MEL-28 cells assessed as growth inhibition incubated for 72 hrs by MTT assay
OVCAR-4 = assay: Antiproliferative activity against human OVCAR-4 cells assessed as growth inhibition incubated for 72 hrs by MTT assay
SK-MEL-2 = assay: Antiproliferative activity against human SK-MEL-2 cells assessed as growth inhibition incubated for 72 hrs by MTT assay

Compound | GI50 (TK-10) | GI50 (RXF 393) | Activity [1] | GI50 (UACC-257) | Activity (VL51) | GI50 (SN12C) | GI50 (SK-MEL-28) | GI50 (OVCAR-4) | GI50 (SK-MEL-2)
COc1ccc(Cn2cc3c(c2-c2cc(OC)c(OC)c(OC)c2)CCCc2cnoc2-3)cc1N | 96600 nM | 450 nM | >50% | 580 nM | ~18% | 840 nM | 2930 nM |  | 
COc1ccc(Cn2cc3c(c2-c2cc(OC)c(OC)c(OC)c2)CCCc2cnoc2-3)cc1 |  | 660 nM | >50% |  | ~18% | 4600 nM |  | 4970 nM | 1610 nM
